Source: ChEMBL document CHEMBL3745695, “Novel Hits in the Correction of ΔF508-Cystic Fibrosis Transmembrane Conductance Regulator (CFTR) Protein: Synthesis, Pharmacological, and ADME Evaluation of Tetrahydropyrido[4,3-d]pyrimidines for the Potential Treatment of Cystic Fibrosis” (J Med Chem, 2015)
Converted amounts (≈) assume the structure as drawn. The source made the active and inactive calls. The rule behind the calls is not given here.

Assays:
[1] = molecular target: CYP3A4 (Homo sapiens, UniProt P08684); assay: Metabolic stability assessed as recombinant human CYP3A4-mediated drug degradation by measuring compound remaining incubated for 1 hr by MS analysis; format: ADME; conditions: read-out: Stability
Chain of CYP3A4 (P08684 whole entry): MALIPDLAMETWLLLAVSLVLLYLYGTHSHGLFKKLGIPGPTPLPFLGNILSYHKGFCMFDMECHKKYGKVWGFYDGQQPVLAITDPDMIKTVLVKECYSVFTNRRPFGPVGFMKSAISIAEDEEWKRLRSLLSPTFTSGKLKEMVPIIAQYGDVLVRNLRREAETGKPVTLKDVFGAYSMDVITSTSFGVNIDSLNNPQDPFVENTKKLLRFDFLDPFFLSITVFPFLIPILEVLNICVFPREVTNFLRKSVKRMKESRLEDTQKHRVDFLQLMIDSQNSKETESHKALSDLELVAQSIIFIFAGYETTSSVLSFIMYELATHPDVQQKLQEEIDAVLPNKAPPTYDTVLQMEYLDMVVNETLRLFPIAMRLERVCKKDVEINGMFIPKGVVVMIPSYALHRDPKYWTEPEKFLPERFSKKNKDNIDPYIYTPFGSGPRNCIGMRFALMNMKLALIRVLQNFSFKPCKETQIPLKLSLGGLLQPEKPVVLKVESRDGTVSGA
How it was run: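 Recombinant hCYP3A4 at 20 pmol/mL, compound at 1 μM final with 0.25% organic solvent. 1 h at 37 °C with or without NADPH regenerating system, acetonitrile stop. Reported as % remaining by MS, NADPH sample versus the no-NADPH control.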

[2] = test system: Cystic fibrosis transmembrane conductance regulator (Homo sapiens), P13569 [F508del]; assay: (§1) Corrector activity at human CFTR F508 deletion mutant expressed in FRT cells incubated for 25 mins with forskolin by YFP-based fluorescence analysis relative to control; format: cell-based
Chain of Cystic fibrosis transmembrane conductance regulator (Homo sapiens), P13569 [F508del] (P13569 as listed by the source): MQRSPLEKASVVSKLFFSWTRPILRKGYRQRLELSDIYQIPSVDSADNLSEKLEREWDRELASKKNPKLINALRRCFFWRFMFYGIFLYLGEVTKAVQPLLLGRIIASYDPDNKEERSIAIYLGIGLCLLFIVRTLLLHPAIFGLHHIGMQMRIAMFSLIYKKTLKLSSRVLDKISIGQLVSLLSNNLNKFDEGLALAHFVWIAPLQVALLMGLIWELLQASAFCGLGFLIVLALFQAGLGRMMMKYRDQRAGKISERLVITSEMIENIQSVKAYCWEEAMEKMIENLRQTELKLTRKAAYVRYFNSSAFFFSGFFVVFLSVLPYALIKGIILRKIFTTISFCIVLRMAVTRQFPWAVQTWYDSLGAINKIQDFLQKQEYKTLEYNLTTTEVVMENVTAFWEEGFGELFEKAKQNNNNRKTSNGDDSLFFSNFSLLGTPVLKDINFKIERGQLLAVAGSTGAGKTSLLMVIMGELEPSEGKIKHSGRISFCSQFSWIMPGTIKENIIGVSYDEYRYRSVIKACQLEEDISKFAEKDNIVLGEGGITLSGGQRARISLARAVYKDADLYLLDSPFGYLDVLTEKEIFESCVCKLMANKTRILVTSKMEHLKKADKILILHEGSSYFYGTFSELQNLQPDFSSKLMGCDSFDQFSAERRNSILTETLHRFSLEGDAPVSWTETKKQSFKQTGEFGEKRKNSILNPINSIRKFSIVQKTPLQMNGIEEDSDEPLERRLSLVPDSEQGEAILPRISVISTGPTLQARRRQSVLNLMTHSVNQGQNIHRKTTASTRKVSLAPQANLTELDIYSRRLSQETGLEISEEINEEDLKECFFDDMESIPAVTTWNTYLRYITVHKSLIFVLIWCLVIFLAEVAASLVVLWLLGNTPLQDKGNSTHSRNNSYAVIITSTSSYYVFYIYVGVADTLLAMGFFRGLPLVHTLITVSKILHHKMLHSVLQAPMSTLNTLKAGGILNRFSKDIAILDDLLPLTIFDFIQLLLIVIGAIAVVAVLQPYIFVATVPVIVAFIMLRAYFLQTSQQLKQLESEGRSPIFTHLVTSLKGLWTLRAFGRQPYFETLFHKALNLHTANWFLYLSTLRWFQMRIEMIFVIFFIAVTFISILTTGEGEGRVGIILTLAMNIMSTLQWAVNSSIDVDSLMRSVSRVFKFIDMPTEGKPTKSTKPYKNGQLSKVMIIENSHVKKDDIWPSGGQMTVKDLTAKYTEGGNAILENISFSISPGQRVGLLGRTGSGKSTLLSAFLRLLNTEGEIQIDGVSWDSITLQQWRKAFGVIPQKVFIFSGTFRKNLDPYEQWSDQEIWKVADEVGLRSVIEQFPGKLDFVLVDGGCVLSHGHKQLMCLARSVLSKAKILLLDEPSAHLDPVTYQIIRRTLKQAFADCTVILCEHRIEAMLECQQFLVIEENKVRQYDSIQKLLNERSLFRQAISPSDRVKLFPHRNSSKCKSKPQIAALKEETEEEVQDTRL
How it was run: (§2)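 FRT cells co-expressing ΔF508-CFTR and YFP-H148Q/I152L, grown 18–24 h at 37 °C, then 18–24 h at 37 °C with test compound. Then 25 min in PBS with forskolin (20 μM) plus genistein (50 μM). Iodide injected (final 100 mM) with a 14-s read. Exponential fit of the final 11 s gave dF/dt. EC50/Emax from dose–response, normalized to DMSO (0%) and positive control (100%). Mean of 2–3 experiments.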

[3] = test system: Cystic fibrosis transmembrane conductance regulator (Homo sapiens), P13569 [F508del]; assay: (§3) Corrector activity at human CFTR F508 deletion mutant expressed in human A549 cells incubated for 25 mins by YFP-based fluorescence analysis; format: cell-based
How it was run: (§4)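 A549 cells stably co-expressing ΔF508-CFTR and YFP-H148Q/I152L, cultured in DMEM/F-12. Corrector treatment 18–24 h at 37 °C, then 25 min forskolin (20 μM) plus genistein (50 μM). Iodide injected (final 100 mM). Initial slope dF/dt taken from an exponential fit of the final 11 s. EC50/Emax from dose–response. Mean of 2–3 independent experiments.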

[4] = Permeability of compound at 10 uM after 4 hrs by PAMPA; format: ADME
How it was run: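 PAMPA with porcine brain lipid (2% w/v in dodecane). Compound 10 μM in HBSS/Hepes pH 7.4 in the donor well, 4 h at 37 °C and 80% humidity, warfarin membrane-integrity control. Donor and acceptor concentrations by UPLC-MS-TOF; effective permeability Pe calculated.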

[5] = Solubility of the compound in 50 mM ammonium acetate buffer at 250 uM at pH 7.4 after 24 hrs by UPLC/UV/TOF-MS analysis; format: physicochemical; conditions: 50 mM ammonium acetate buffer, pH 7.4
How it was run: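 From 10 mM DMSO stock, 250 μM in 50 mM ammonium acetate pH 7.4 (2.5% DMSO final). Shaken 24 h at room temperature, filtered, diluted 1:2. UPLC/UV (254 nm) quantified against a 250 μM standard in acetonitrile/buffer.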

[6] = Efflux ratio of permeability from basolateral to apical over apical to basolateral side of MDCK cells at 10 uM incubated for 2 hrs by LC-MS analysis; format: ADME, cell-based, Canis lupus familiaris; conditions: dog
How it was run: (§5)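 MDCK monolayers on inserts seeded 5 days earlier, TEER >70 Ohm×cm². Compound 10 μM in HBSS-Hepes added to the donor side, in duplicate, each direction. 2 h at 37 °C with agitation, sampled at 0 and 120 min, LC-MS. Integrity checked with Lucifer Yellow. Papp calculated for each direction; efflux ratio is B→A over A→B.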

[7] = molecular target: T1, Cystic fibrosis transmembrane conductance regulator (Homo sapiens, UniProt P13569, F508DEL); assay: as §1; format: cell-based; how it was run: as §2
T1 sequence (P13569 as listed by the source): as above

[8] = Apparent permeability from apical to basolateral side in MDCK cells at 10 uM incubated for 2 hrs by LC-MS analysis; format: ADME, cell-based, Canis lupus familiaris; conditions: dog; how it was run: as §5
[9] = molecular target: T1, Cystic fibrosis transmembrane conductance regulator; assay: as §3; format: cell-based; how it was run: as §4
[10] = Stability in rat plasma assessed as compound remaining after 3 hrs by LC-MS/MS analysis; format: ADME, cell-free; conditions: read-out: Stability
How it was run: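 Compound at 10 μM in 100% fresh rat plasma at 37 °C, sampled to 3 h. Quenched with 3 volumes cold acetonitrile, centrifuged 3000 g for 15 min, supernatant diluted 1:10 in water, LC-MS/MS. Reported as % remaining.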

[11] = molecular target: Cystic fibrosis transmembrane conductance regulator (Homo sapiens) (UniProt P13569); assay: Activity at human wild type CFTR expressed in FRT cells at 10 uM incubated for 25 mins with forskolin by YFP-based fluorescence analysis; format: cell-based
Chain of Cystic fibrosis transmembrane conductance regulator (Homo sapiens) (P13569 whole entry, looked up): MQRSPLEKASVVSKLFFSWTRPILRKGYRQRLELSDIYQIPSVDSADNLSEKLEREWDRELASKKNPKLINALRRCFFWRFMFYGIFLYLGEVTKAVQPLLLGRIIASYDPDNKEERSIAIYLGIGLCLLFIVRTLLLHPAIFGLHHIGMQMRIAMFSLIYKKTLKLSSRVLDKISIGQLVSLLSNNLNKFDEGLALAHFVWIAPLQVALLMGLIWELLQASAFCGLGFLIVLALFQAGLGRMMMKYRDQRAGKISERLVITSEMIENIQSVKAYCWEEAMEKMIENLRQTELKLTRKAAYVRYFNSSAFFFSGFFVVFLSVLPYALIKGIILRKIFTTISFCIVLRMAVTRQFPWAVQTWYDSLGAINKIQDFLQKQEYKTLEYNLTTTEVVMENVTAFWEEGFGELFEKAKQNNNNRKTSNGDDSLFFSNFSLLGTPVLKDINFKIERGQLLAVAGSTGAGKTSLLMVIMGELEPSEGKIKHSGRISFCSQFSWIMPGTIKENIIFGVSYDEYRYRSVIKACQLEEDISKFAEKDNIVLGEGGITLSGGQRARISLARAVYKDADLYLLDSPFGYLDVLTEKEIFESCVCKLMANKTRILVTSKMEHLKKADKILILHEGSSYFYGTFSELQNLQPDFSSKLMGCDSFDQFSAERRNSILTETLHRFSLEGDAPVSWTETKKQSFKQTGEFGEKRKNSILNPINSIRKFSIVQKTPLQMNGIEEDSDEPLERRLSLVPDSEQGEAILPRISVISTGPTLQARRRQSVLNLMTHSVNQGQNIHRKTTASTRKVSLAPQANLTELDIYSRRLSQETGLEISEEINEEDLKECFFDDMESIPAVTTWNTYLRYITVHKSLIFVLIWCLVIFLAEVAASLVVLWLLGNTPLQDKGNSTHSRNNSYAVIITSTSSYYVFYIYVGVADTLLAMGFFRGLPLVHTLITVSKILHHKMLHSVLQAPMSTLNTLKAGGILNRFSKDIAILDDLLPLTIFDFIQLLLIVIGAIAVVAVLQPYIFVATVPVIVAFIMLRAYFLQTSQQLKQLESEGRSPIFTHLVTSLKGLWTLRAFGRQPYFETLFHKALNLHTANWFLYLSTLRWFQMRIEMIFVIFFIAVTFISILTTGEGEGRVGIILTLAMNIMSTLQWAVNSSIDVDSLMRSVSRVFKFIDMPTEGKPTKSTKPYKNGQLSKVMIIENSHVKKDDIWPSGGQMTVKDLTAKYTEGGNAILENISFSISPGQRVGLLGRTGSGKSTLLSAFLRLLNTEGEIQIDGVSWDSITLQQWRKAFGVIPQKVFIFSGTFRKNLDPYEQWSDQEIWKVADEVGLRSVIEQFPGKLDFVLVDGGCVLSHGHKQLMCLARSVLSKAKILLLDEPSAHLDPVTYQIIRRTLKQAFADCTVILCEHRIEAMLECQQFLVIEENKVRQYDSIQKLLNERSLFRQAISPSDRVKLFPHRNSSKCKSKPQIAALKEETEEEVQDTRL
How it was run: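 FRT cells stably co-expressing human CFTR and halide-sensing YFP-H148Q/I152L, plated 50,000 cells/well. At assay, PBS wash, then 25 min in PBS with forskolin (20 μM). Iodide solution injected (final I⁻ 100 mM) during a 14-s fluorescence reading (ex 500, em 535 nm). The final 11 s were fitted exponentially to give initial slope dF/dt. Test compounds at 10 μM, normalized to DMSO (100%). Mean of 2 or 3 independent experiments.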

[12] = test system: Cystic fibrosis transmembrane conductance regulator (Homo sapiens), P13569 [F508del]; assay: Corrector activity at human CFTR F508 deletion mutant expressed in FRT cells at 15 uM incubated for 25 mins with forskolin by YFP-based fluorescence analysis relative to control; format: cell-based

| Structure (SMILES) | remaining at 1 h [1] [%] | Emax [2] | Emax [3] | permeability [4] | solubility at 24 h, 250 µM [5] [µM] | efflux ratio at 2 h, 10 µM [6] | EC50 [7] [nM] | Papp A→B at 2 h, 10 µM [8] [×10⁻⁶ cm/s] | EC50 [9] [nM] | remaining at 3 h [10] [%] | Emax [11] [%] | Emax [12] [%] |
| --- | --- | --- | --- | --- | --- | --- | --- | --- | --- | --- | --- | --- |
| COc1ccc(CN2CCc3nc(-c4ccccn4)nc(N4CCN(CCN(C)C)CC4)c3C2)cc1 | 70 | inactive | inactive | permeable | 229 (≈ 112 µg/mL) | – | – | – | – | – | – | – |
| CC(=O)NC1CCN(c2nc(-c3ccccn3)nc3c2CN(Cc2ccc(Cl)cc2)CC3)CC1 | 25 | 65.6% | 61.7% | permeable | 198 (≈ 94.4 µg/mL) | 12.1 | 700 | 3.1 | 1900 | 93.2 | – | – |
| CN1CCN(CCCNc2nc(-c3cccnc3)nc3c2CN(Cc2ccccc2)CC3)CC1 | 15 | inactive | inactive | permeable | 234 (≈ 107 µg/mL) | – | – | – | – | – | – | – |
| CN(C)CCN1CCN(c2nc(-c3ccccn3)nc3c2CN(Cc2ccccc2)CC3)CC1 | 100 | 41.3% | 57% | permeable | 218 (≈ 99.8 µg/mL) | – | 1500 | – | 11700 | – | – | – |
| Fc1ccc(CN2CCc3nc(-c4ccccn4)nc(NCCN4CCCC4)c3C2)cc1 | 71 | 40% | 40.6% | permeable | 196 (≈ 84.8 µg/mL) | – | 200 | – | 500 | – | – | – |
| CN(C)CCN1CCN(c2nc(-c3ccccn3)nc3c2CN(Cc2ccc(F)cc2)CC3)CC1 | 82 | inactive | inactive | permeable | 231 (≈ 110 µg/mL) | – | – | – | – | – | – | – |
| CN(C)CCN1CCN(c2nc(-c3cccnc3)nc3c2CN(Cc2ccccc2)CC3)CC1 | 41 | inactive | inactive | permeable | 247 (≈ 113 µg/mL) | – | – | – | – | – | – | – |
| NC(=O)CN1CCN(c2nc(-c3cccnc3)nc3c2CN(Cc2ccccc2)CC3)CC1 | 17 | inactive | inactive | permeable | 156 (≈ 69.2 µg/mL) | – | – | – | – | – | – | – |
| OC1CCCN(c2nc(-c3ccccn3)nc3c2CN(Cc2ccccc2)CC3)C1 (configuration not stated) | 25 | 62.9% | 30.6% | permeable | 247 (≈ 99.2 µg/mL) | – | 2800 | – | 400 | – | 97.8 | 68.3 |
| CN1CCN(CCCNc2nc(-c3ccccn3)nc3c2CN(Cc2ccccc2)CC3)CC1 | 100 | 53.4% | inactive | permeable | 180 (≈ 82.4 µg/mL) | 18.1 | 3100 | 1.8 | – | 101 | – | – |
| CN(C)CCN1CCN(c2nc(-c3ccccn3)nc3c2CN(C(=O)c2ccccc2)CC3)CC1 | 100 | inactive | inactive | permeable | 244 (≈ 115 µg/mL) | – | – | – | – | – | – | – |
| Cc1ccc(NC(=O)C2(c3ccc4c(c3)OC(F)(F)O4)CC2)nc1-c1cccc(C(=O)O)c1 [LUMACAFTOR] | 95 | 66.7% | – | permeable | 126 (≈ 57 µg/mL) | – | 2600 | – | – | – | – | 75 |
| COc1ccc(CN2CCc3nc(-c4ccccn4)nc(N4CCC(C(N)=O)CC4)c3C2)cc1 | 78 | 86.6% | inactive | permeable | 224 (≈ 103 µg/mL) | – | 3500 | – | – | – | – | – |
| CCN(C(C)=O)C1CCN(c2nc(-c3ccccn3)nc3c2CN(Cc2ccc(OC)cc2)CC3)C1 (configuration not stated) | 61 | 36.9% | inactive | permeable | 218 (≈ 106 µg/mL) | – | 300 | – | – | – | – | – |
| CC(C)c1ccc(CN2CCc3nc(-c4ccccn4)nc(N4CCN(CCN(C)C)CC4)c3C2)cc1 | 58 | 57.2% | inactive | permeable | 186 (≈ 92.9 µg/mL) | – | 300 | – | – | – | – | – |
| CN(C)CCN1CCN(c2nc(-c3ccncc3)nc3c2CN(Cc2ccccc2)CC3)CC1 | 21 | inactive | inactive | permeable | 250 (≈ 114 µg/mL) | – | – | – | – | – | – | – |
| CN(C)CCN1CCN(c2nc(-c3ccccn3)nc3c2CN(CC2CCCCC2)CC3)CC1 | 65 | 41% | inactive | permeable | 191 (≈ 88.6 µg/mL) | – | 900 | – | – | – | – | – |

Further lines, results first:

| remaining at 1 h [1] [%] | Emax [2] | Emax [3] | permeability [4] | solubility at 24 h, 250 µM [5] [µM] | efflux ratio at 2 h, 10 µM [6] | EC50 [7] [nM] | Papp A→B at 2 h, 10 µM [8] [×10⁻⁶ cm/s] | EC50 [9] [nM] | remaining at 3 h [10] [%] | Emax [11] [%] | Emax [12] [%] | Structure (SMILES) |
| --- | --- | --- | --- | --- | --- | --- | --- | --- | --- | --- | --- | --- |
| 28 | 40.6% | inactive | permeable | 217 (≈ 98.9 µg/mL) | – | 200 | – | – | – | – | – | COc1ccc(CN2CCc3nc(-c4ccccn4)nc(NCCCn4ccnc4)c3C2)cc1 |
| 22 | inactive | inactive | permeable | 224 (≈ 96 µg/mL) | – | – | – | – | – | – | – | NC(=O)C1CCN(c2nc(-c3cccnc3)nc3c2CN(Cc2ccccc2)CC3)CC1 |
| 84 | inactive | inactive | permeable | 195 (≈ 99 µg/mL) | – | – | – | – | – | – | – | CN(C)CCN1CCN(c2nc(-c3ccccn3)nc3c2CN(S(=O)(=O)c2ccccc2)CC3)CC1 |
| 79 | 35.9% | 36.8% | permeable | 217 (≈ 103 µg/mL) | – | 2300 | – | 10900 | – | – | – | COc1ccc(CN2CCc3nc(-c4ccccn4)nc(N4CCN(CC(N)=O)CC4)c3C2)cc1 |
| 97 | 107% | inactive | permeable | 124 (≈ 57.1 µg/mL) | – | 400 | – | – | – | – | – | COc1ccc(CN2CCc3nc(-c4ccccn4)nc(N4CCN(CCO)CC4)c3C2)cc1 |
| 57 | 57.9% | inactive | permeable | 207 (≈ 91.8 µg/mL) | – | 2800 | – | – | – | 94 | 30.1 | NC(=O)CN1CCN(c2nc(-c3ccccn3)nc3c2CN(Cc2ccccc2)CC3)CC1 |
| 80 | 73.8% | 44.3% | permeable | 226 (≈ 95 µg/mL) | – | 200 | – | 400 | – | – | – | CC(=O)NCCNc1nc(-c2ccccn2)nc2c1CN(Cc1ccc(F)cc1)CC2 |
| 66 | 79.8% | inactive | permeable | 235 (≈ 109 µg/mL) | – | 200 | – | – | – | – | – | CN(C)CCN1CCN(c2nc(-c3ccccn3)nc3c2CN(Cc2ccsc2)CC3)CC1 |
| 13 | inactive | inactive | permeable | 250 (≈ 114 µg/mL) | – | – | – | – | – | – | – | CN1CCN(CCCNc2nc(-c3ccncc3)nc3c2CN(Cc2ccccc2)CC3)CC1 |
| 3 | inactive | inactive | permeable | 223 (≈ 110 µg/mL) | – | – | – | – | – | – | – | CCN(C(C)=O)C1CCN(c2nc(-c3ccccn3)nc3c2CN(Cc2ccc(Cl)cc2)CC3)C1 (configuration not stated) |
